According to ChEMBL document CHEMBL2062453, “Lead optimization through VLAK protocol: new annelated pyrrolo-pyrimidine derivatives as antitumor agents” (2012):

Assays:
Format in all cases: functional
CCRF-CEM = experiment: Cytotoxicity against human CCRF-CEM cells assessed as cell growth at 10 uM after 48 hrs by SRB assay relative to control; conditions: read-out: Activity
Method in brief: (§1)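 NCI primary screen of about 60 human tumour lines. Cells inoculated and preincubated, then a single test concentration added and cultures incubated 48 h. Result given as percent growth (G%) of treated versus untreated control cells.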

K562 = experiment: Cytotoxicity against human K562 cells assessed as cell growth at 10 uM after 48 hrs by SRB assay relative to control; conditions: K562, 48 h, read-out: Activity; method in brief: as §1
MOLT-4 = experiment: Cytotoxicity against human MOLT4 cells assessed as cell growth at 10 uM after 48 hrs by SRB assay relative to control; conditions: MOLT-4, 48 h, read-out: Activity
SR = experiment: Cytotoxicity against human SR cells assessed as cell growth at 10 uM after 48 hrs by SRB assay relative to control; conditions: read-out: Activity
Method in brief: (§2)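 NCI single-dose primary screen across about 60 human tumour lines. Each line was inoculated and preincubated on microtiter plates, then exposed to one concentration of agent for 48 h. Growth is reported as percent growth (G%) of treated cells versus untreated control cells.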

NCI-H226 = experiment: Cytotoxicity against human NCI-H226 cells assessed as cell growth at 10 uM after 48 hrs by SRB assay relative to control; conditions: NCI-H226, 48 h, read-out: Activity
NCI-H322M = experiment: Cytotoxicity against human NCI-H322M cells assessed as cell growth at 10 uM after 48 hrs by SRB assay relative to control; conditions: read-out: Activity
NCI-H522 = experiment: Cytotoxicity against human NCI-H522 cells assessed as cell growth at 10 uM after 48 hrs by SRB assay relative to control; conditions: NCI-H522, 48 h, read-out: Activity
HT-29 = experiment: Cytotoxicity against human HT-29 cells assessed as cell growth at 10 uM after 48 hrs by SRB assay relative to control; conditions: HT-29, 48 h, read-out: Activity; method in brief: as §1
KM12 = experiment: Cytotoxicity against human KM12 cells assessed as cell growth at 10 uM after 48 hrs by SRB assay relative to control; conditions: KM12, 48 h, read-out: Activity; method in brief: as §1
SF-295 = experiment: Cytotoxicity against human SF295 cells assessed as cell growth at 10 uM after 48 hrs by SRB assay relative to control; conditions: SF-295, 48 h, read-out: Activity
SF-539 = experiment: Cytotoxicity against human SF539 cells assessed as cell growth at 10 uM after 48 hrs by SRB assay relative to control; conditions: SF-539, 48 h, read-out: Activity
SNB-19 = experiment: Cytotoxicity against human SNB19 cells assessed as cell growth at 10 uM after 48 hrs by SRB assay relative to control; conditions: SNB-19, 48 h, read-out: Activity
U-251 = experiment: Cytotoxicity against human U251 cells assessed as cell growth at 10 uM after 48 hrs by SRB assay relative to control; conditions: U-251, 48 h, read-out: Activity; method in brief: as §2
LOX IMVI = experiment: Cytotoxicity against human LOXIMVI cells assessed as cell growth at 10 uM after 48 hrs by SRB assay relative to control; conditions: read-out: Activity; method in brief: as §1
M14 = experiment: Cytotoxicity against human M14 cells assessed as cell growth at 10 uM after 48 hrs by SRB assay relative to control; conditions: M14, 48 h, read-out: Activity; method in brief: as §1
SK-MEL-5 = experiment: Cytotoxicity against human SK-MEL-5 cells assessed as cell growth at 10 uM after 48 hrs by SRB assay relative to control; conditions: SK-MEL-5, 48 h, read-out: Activity
IGROV-1 = experiment: Cytotoxicity against human IGROV1 cells assessed as cell growth at 10 uM after 48 hrs by SRB assay relative to control; conditions: IGROV-1, 48 h, read-out: Activity; method in brief: as §1
OVCAR-5 = experiment: Cytotoxicity against human OVCAR5 cells assessed as cell growth at 10 uM after 48 hrs by SRB assay relative to control; conditions: OVCAR-5, 48 h, read-out: Activity
SK-OV-3 = experiment: Cytotoxicity against human SKOV3 cells assessed as cell growth at 10 uM after 48 hrs by SRB assay relative to control; conditions: SK-OV-3, 48 h, read-out: Activity
786-0 = experiment: Cytotoxicity against human 786-0 cells assessed as cell growth at 10 uM after 48 hrs by SRB assay relative to control; conditions: 786-0, 48 h, read-out: Activity; method in brief: as §1
A498 = experiment: Cytotoxicity against human A498 cells assessed as cell growth at 10 uM after 48 hrs by SRB assay relative to control; conditions: A498, 48 h, read-out: Activity; method in brief: as §1
CAKI-1 = experiment: Cytotoxicity against human Caki1 cells assessed as cell growth at 10 uM after 48 hrs by SRB assay relative to control; conditions: CAKI-1, 48 h, read-out: Activity; method in brief: as §1
SN12C = experiment: Cytotoxicity against human SN12C cells assessed as cell growth at 10 uM after 48 hrs by SRB assay relative to control; conditions: read-out: Activity
UO-31 = experiment: Cytotoxicity against human UO31 cells assessed as cell growth at 10 uM after 48 hrs by SRB assay relative to control; conditions: UO-31, 48 h, read-out: Activity; method in brief: as §2
DU-145 = experiment: Cytotoxicity against human DU145 cells assessed as cell growth at 10 uM after 48 hrs by SRB assay relative to control; conditions: DU-145, 48 h, read-out: Activity; method in brief: as §1
Hs-578T = experiment: Cytotoxicity against human Hs578T cells assessed as cell growth at 10 uM after 48 hrs by SRB assay relative to control; conditions: read-out: Activity; method in brief: as §1
MDA-MB-468 = experiment: Cytotoxicity against human MDA-MB-468 cells assessed as cell growth at 10 uM after 48 hrs by SRB assay relative to control; conditions: MDA-MB-468, 48 h, read-out: Activity
SNB-75 = experiment: Cytotoxicity against human SNB75 cells after 48 hrs by SRB assay; conditions: SNB-75, 48 h; for TGI: read-out: pTGI (converted)
Method in brief: (§3)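 Five-dose screen, 10-fold or ½-log dilutions, compound stock in DMSO. Cells were in RPMI 1640 with 5% FBS and 2 mM glutamine at 5000–40,000 cells/well, preincubated 24 h, 37 °C, 5% CO₂, with a time-zero plate TCA-fixed. After 48 h drug exposure, cells were TCA-fixed and stained with 0.4% SRB, read at 515 nm. GI50, TGI and LC50 were derived from time-zero, control and test absorbances.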

SK-MEL-28 = experiment: Cytotoxicity against human SK-MEL-28 cells after 48 hrs by SRB assay; conditions: SK-MEL-28, 48 h; for TGI: read-out: pTGI (converted); method in brief: as §3
PC-3 = experiment: Cytotoxicity against human PC3 cells after 48 hrs by SRB assay; conditions: PC-3, 48 h; for TGI: read-out: pTGI (converted); method in brief: as §3

Row | Structure (SMILES) | growth at 10 µM (CCRF-CEM) [%] | growth at 10 µM (K562) [%] | growth at 10 µM (MOLT-4) [%] | growth at 10 µM (SR) [%] | growth at 10 µM (NCI-H226) [%] | growth at 10 µM (NCI-H322M) [%] | growth at 10 µM (NCI-H522) [%] | growth at 10 µM (HT-29) [%] | growth at 10 µM (KM12) [%] | growth at 10 µM (SF-295) [%] | growth at 10 µM (SF-539) [%] | growth at 10 µM (SNB-19) [%] | growth at 10 µM (U-251) [%] | growth at 10 µM (LOX IMVI) [%] | growth at 10 µM (M14) [%] | growth at 10 µM (SK-MEL-5) [%] | growth at 10 µM (IGROV-1) [%] | growth at 10 µM (OVCAR-5) [%] | growth at 10 µM (SK-OV-3) [%] | growth at 10 µM (786-0) [%] | further results
1 | CSC1=Nc2c(c(C)c(-c3ccccc3)n2CCCN2CCCCC2)C2=NC(=O)CC(C)N12 (configuration not stated) | 21 | 12 | 68 | 2 | 69 | 62 | 36 | 21 | 2 | 39 | 79 | 20 | 12 | 42 | 60 | 10 | 23 | 83 | 27 | 80 | growth at 10 µM (A498): 81%; growth at 10 µM (CAKI-1): 67%; growth at 10 µM (SN12C): 45%; growth at 10 µM (UO-31): 57%; growth at 10 µM (DU-145): 48%; growth at 10 µM (Hs-578T): 11%; growth at 10 µM (MDA-MB-468): -19%; GI50 (SNB-75): 2690 nM; LC50 (SNB-75): > 100 µM; TGI (SNB-75): 21.9 µM; GI50 (SK-MEL-28): 2.88 µM; LC50 (SK-MEL-28): 36.3 µM; TGI (SK-MEL-28): 13.2 µM; GI50 (PC-3): 1.38 µM; LC50 (PC-3): 9.12 µM; TGI (PC-3): 3.55 µM
2 | CSC1=Nc2c(c(C)c(-c3ccccc3)n2CCCCl)C2=NC(=O)CN12 | 52 | 19 | 51 | 13 | 79 | 82 | 56 | 23 | 26 | 43 | 62 | 81 | 52 | 50 | 31 | 51 | 48 | 86 | 88 | 78 | growth at 10 µM (A498): 47%; growth at 10 µM (CAKI-1): 58%; growth at 10 µM (SN12C): 86%; growth at 10 µM (UO-31): 57%; growth at 10 µM (DU-145): 95%; growth at 10 µM (Hs-578T): 85%; growth at 10 µM (MDA-MB-468): 47%; GI50 (SNB-75): 2820 nM; LC50 (SNB-75): 67.6 µM; TGI (SNB-75): 11.7 µM; GI50 (SK-MEL-28): 10.2 µM; LC50 (SK-MEL-28): 63.1 µM; TGI (SK-MEL-28): 25.1 µM; GI50 (PC-3): 8.71 µM; LC50 (PC-3): > 100 µM; TGI (PC-3): > 100 µM
